Data set [1] has as its system MT4. Description: Cytotoxicity against human MT4 cells after 96 hrs by MTT assay. It is filed as cell-based. The following applies: mt4, 96 h. Put shortly: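 Exponentially growing mock-infected MT-4 seeded at 1 × 10^5 cells/mL in RPMI-1640 with 10% FCS, penicillin and streptomycin. Incubated with or without serial compound dilutions at 37 °C, 5% CO2. Viability by MTT after 96 h. CC50 = concentration reducing viability 50%.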

The nature of data set [2]: Cytotoxicity against MDBK cells after 48 to 96 hrs by MTT assay. It is filed as cell-based, Bos taurus. As to conditions: cattle, mdbk. Put shortly: (§1)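 Mock-infected cells in maintenance medium, MDBK at 6 × 10^5 and BHK at 1 × 10^6 cells/mL initial density, with or without serial compound dilutions. Run in parallel with antiviral assays. Viability by MTT after 48–96 h at 37 °C, 5% CO2. CC50 = concentration reducing viability 50%.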

Data set [3] concerns Bovine viral diarrhea virus 1. The data set is described as follows: Antiviral activity against Bovine viral diarrhea virus infected in MDBK cells assessed as inhibition of virus-induced cytopathicity after 3 to 4 days by MTT assay. It counts as functional, organism-based. The following applies: Bovine viral diarrhea virus isolates and strains.
Data set [4] concerns Yellow fever virus. Description: Antiviral activity against Yellow fever virus infected in BHK-21 cells assessed as inhibition of virus-induced cytopathicity after 3 to 4 days by MTT assay. It counts as functional, organism-based.
Data set [5] has as its system Mammalian orthoreovirus 1. The data set is described as follows: Antiviral activity against Reovirus-1 infected in BHK-21 cells assessed as inhibition of virus-induced cytopathicity after 3 to 4 days by MTT assay. It counts as functional, organism-based. As to conditions: Mammalian orthoreovirus 1, BHK-21. In outline:
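BHK-21 cells seeded at 5 × 10^4 cells/well, grown overnight to confluent monolayers at 37 °C in 5% CO2, then infected at m.o.i. 0.01 in serum-free medium. One hour later, MEM Earle's with 1% final inactivated FCS added, with or without serial compound dilutions. Viability read by MTT after 3–4 days at 37 °C. EC50 is the concentration giving 50% protection from cytopathogenicity.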

Data set [6] relates to Vero. The data set is described as follows: Cytotoxicity against african green monkey Vero 76 cells by crystal violet staining. It counts as cell-based. As to conditions: chlorocebus sabaeus, vero. Put shortly: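 Mock-infected Vero 76 seeded at 4 × 10^5 cells/mL, run in parallel with plaque assays, with or without serial compound dilutions. Cell number of monolayers determined by crystal violet staining. CC50 = concentration reducing viable cell number 50%.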

In data set [7] the test system is Coxsackievirus B2. The data set is described as follows: Antiviral activity against Coxsackie virus type B2 virus infected in african green monkey Vero-76 cells after 3 days by plaque reduction assay. It is filed as functional, organism-based. As to conditions: Enterovirus B, Vero 76, 72 h. In outline:
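Vero 76 cells seeded at 2 × 10^5 cells/well, grown overnight to confluence at 37 °C in 5% CO2, then infected at 50–100 PFU/well. Unadsorbed virus removed. Overlay of DMEM with 1% inactivated FCS and 0.75% methylcellulose, with or without serial compound dilutions. After 3 days at 37 °C, fixed and stained with crystal violet in PBS/50% ethanol; plaques counted. EC50 is the concentration reducing plaque number by 50%.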

Data set [8] relates to Respiratory syncytial virus. Description: Antiviral activity against Respiratory syncytial virus A2 infected in Vero-76 cells after 5 days by plaque reduction assay. It counts as functional, organism-based. The following applies: human respiratory syncytial virus, A2, Vero 76, 120 h.
Data set [9] relates to Human alphaherpesvirus 1. The data set is described as follows: Antiviral activity against HSV1 infected in Vero-76 cells after 3 days by plaque reduction assay. It counts as functional, organism-based. As to conditions: Human alphaherpesvirus 1, Vero 76, 72 h.
The nature of data set [10]: Cytotoxicity against hamster BHK21 cells assessed as reduction in cell viability after 48 to 96 hrs by MTT assay. It counts as cell-based, Mesocricetus auratus, BHK-21. As to conditions: bhk-21. In outline:
as §1

Data set [11] concerns Poliovirus 1. The data set is described as follows: Antiviral activity against Human poliovirus 1 strain Sabin after 2 days by plaque reduction assay. It is filed as functional. The following applies: for EC50: Enterovirus C, 48 h.
Data set [12] concerns Human immunodeficiency virus 1. Description: Antiviral activity against HIV1 infected in human MT4 cells assessed as inhibition of virus-induced cytopathicity after 4 days by MTT assay. It is filed as functional, organism-based.
In data set [13] the test system is Vesicular stomatitis virus. The data set is described as follows: Antiviral activity against Vesicular stomatitis virus after 2 days by plaque reduction assay. It counts as functional, organism-based.
The test system of data set [14] is Vaccinia virus. Description: Antiviral activity against Vaccinia virus after 3 days by plaque reduction assay. As to conditions: Orthopoxvirus vaccinia. It is filed as functional, organism-based.

SMILES strings stand for the structures. The source made the active and inactive calls.

`CN(C)CCCN(/N=N/c1cc(F)ccc1F)c1ccccc1`: the CC50 in data set [1] came out at 13 µM; in [2] it was 25 µM; in data set [6], 7 µM; in data set [10] it was 25 µM. Further, the EC50 is more than 25 µM in data set [3]; more than 25 µM in data set [4]; more than 25 µM in data set [5]; more than 7 µM in data set [7]; more than 7 µM in data set [8]; more than 7 µM in [9]. In [11], the EC50 was more than 7 µM. Further, the inhibition entry in [12] was “inactive”. Besides, the outcome in data set [13] and in [14] was inactive.

Regarding `FC(F)(F)c1cccc(N(C[C@@H]2CCCN3CCCC[C@H]23)/N=N/c2ccccc2)c1`, the CC50 in [1] stood at 17 µM; in data set [2], 22 µM; in [6], 75 µM; in [10], 40 µM. Moreover, the EC50 in data set [3] was more than 22 µM; in data set [4], 23 µM; in [5], more than 40 µM; in data set [7], more than 75 µM; in [8] it was more than 75 µM; in data set [9], more than 75 µM. In data set [11], this compound returned an EC50 of more than 75 µM. In addition, in data set [12], the inhibition result was “inactive”. In addition, the result in data set [13] and in data set [14] was inactive.

In the case of `CN(C)CCCN(/N=N/c1c(F)cccc1F)c1ccccc1`, the cytotoxic concentration (CC50) is 23 µM in [1], 45 µM in [2], 25 µM in data set [6] and 52 µM in [10]. Also, the EC50 in data set [3] was more than 45 µM; in [4] it was 20 µM; in data set [5] it was more than 52 µM; in data set [7] it was 9 µM; in data set [8], not below 25 µM; in data set [9], 12 µM. In data set [11], this compound yielded an EC50 of more than 25 µM. For the same compound, the inhibition entry in data set [12] is “inactive”. Also, the outcome in data set [13] and in [14] was inactive.

On to `Cc1ccc(/N=N/c2ccc(NCCCN(C)C)cc2)cc1`, for which the CC50 in [1] was 17 µM; in [2], more than 100 µM; in [6], 50 µM; in data set [10] it was more than 100 µM. The half-maximal effective concentration (EC50) in data set [3] was more than 100 µM; in [4], more than 100 µM; in data set [5] it was more than 100 µM; in [7], more than 50 µM; in data set [8], more than 50 µM; in [9] it was more than 50 µM. For the same compound, the result in data set [11], in [13] and in data set [14] was inactive. Further, in data set [12], the inhibition entry was “inactive”.

Consider `FC(F)(F)c1cccc(/N=N/c2ccc(NC[C@@H]3CCCN4CCCC[C@H]34)c3c2CCCC3)c1`, for which the cytotoxic concentration (CC50) in data set [1] stood at 15 µM; in data set [2], 30 µM; in data set [6], 50 µM; in [10], 14 µM. The half-maximal effective concentration (EC50) was 7 µM in data set [3]; more than 14 µM in data set [4]; more than 14 µM in [5]; more than 50 µM in data set [7]; more than 50 µM in data set [8]; more than 50 µM in [9]. In addition, the outcome in data set [11], in [13] and in data set [14] was inactive. Besides, the inhibition result in [12] is “inactive”.

Turning to `Fc1ccc(F)c(/N=N/c2ccc(NC[C@@H]3CCCN4CCCC[C@H]34)c3c2CCCC3)c1`, the cytotoxic concentration (CC50) came to 40 µM in data set [1], 64 µM in [2], 80 µM in data set [6] and 38 µM in data set [10]. Further, the concentration giving a half-maximal response (EC50) in [3] was more than 64 µM; in [4], more than 38 µM; in data set [5] it was more than 38 µM; in data set [7] it was more than 80 µM; in [8], more than 80 µM; in data set [9], more than 80 µM. For the same compound, the outcome in data set [11], in data set [13] and in [14] was inactive. Further, the inhibition entry in data set [12] was “inactive”.

`CN(Cc1ccccc1)/N=N/c1ccccc1`: the CC50 in data set [1] was not below 100 µM; in [2], more than 100 µM; in data set [6], not below 100 µM; in [10] it was more than 100 µM. For the same compound, the EC50 in data set [3], in data set [4], in data set [5], in data set [7], in [8] and in data set [9] was more than 100 µM in each case. The EC50 in data set [11] is more than 100 µM. The inhibition entry in [12] is “inactive”. Besides, the outcome in data set [13] and in data set [14] was inactive.

`Fc1ccc(F)c(/N=N/Nc2cccc(C(F)(F)F)c2)c1`: the CC50 in data set [1] was more than 100 µM; in data set [2] it was more than 100 µM; in data set [6], 80 µM; in data set [10], more than 100 µM. For the same compound, the EC50 in data set [3] is more than 100 µM; in data set [4], 80 µM; in data set [5] it was more than 100 µM; in data set [7] it was more than 80 µM; in data set [8], 10 µM; in [9], more than 80 µM. This compound also showed an EC50 in data set [11] of more than 80 µM. Moreover, the inhibition entry in data set [12] is “inactive”. For the same compound, the outcome in [13] and in data set [14] was inactive.

Turning to `CN(C)CCCN(/N=N/c1ccc([N+](=O)[O-])cc1)c1ccccc1`, the CC50 is 20 µM in data set [1], 39 µM in [2], 40 µM in [6] and 36 µM in data set [10]. Further, the EC50 in [3] was not below 39 µM; in [4], not below 36 µM; in [5], more than 36 µM; in data set [7], more than 40 µM; in data set [8] it was more than 40 µM; in data set [9] it was more than 40 µM. In data set [11], this compound came in with an EC50 of more than 40 µM. Besides, in data set [12], the inhibition result was “inactive”. Further, the outcome in data set [13] and in [14] was inactive.

Turning to `CN(C)CCCNc1ccc(/N=N/c2ccc([N+](=O)[O-])cc2)cc1`, the CC50 in [1] is 19 µM; in data set [2] it was more than 100 µM; in data set [6] it was 60 µM; in data set [10], more than 100 µM. Further, the EC50 in data set [3] is more than 100 µM; in data set [4] it was more than 100 µM; in [5], more than 100 µM; in data set [7], more than 60 µM; in data set [8], more than 60 µM; in [9] it was more than 60 µM. Further, the outcome in [11], in data set [13] and in data set [14] was inactive. In addition, in data set [12], the inhibition entry was “inactive”.

With `CN(C)CCCNc1ccc(/N=N/c2c(F)cccc2F)cc1`, the CC50 was 35 µM in [1], 20 µM in data set [2], 65 µM in data set [6] and 43 µM in data set [10]. The concentration giving a half-maximal response (EC50) in data set [3] was not below 20 µM; in data set [4], 10 µM; in [5], 12 µM; in data set [7], more than 65 µM; in data set [8] it was more than 65 µM; in data set [9], more than 65 µM. Also, the outcome in [11], in [13] and in data set [14] was inactive. For the same compound, the inhibition entry in data set [12] was “inactive”.

Turning to `CN(C)CCCN(/N=N/c1ccccc1)c1ccccc1`, the CC50 in [1] was determined as 33 µM; in data set [2], 95 µM; in data set [6] it was 35 µM; in data set [10] it was 50 µM. Besides, the EC50 is not below 95 µM in [3]; more than 50 µM in [4]; more than 50 µM in data set [5]; 6 µM in data set [7]; more than 35 µM in [8]; 12 µM in data set [9]. The compound also registered an EC50 in data set [11] of more than 35 µM. For the same compound, in [12], the inhibition result is “inactive”. For the same compound, the outcome in data set [13] and in data set [14] was inactive.

The values are drawn from ChEMBL document CHEMBL1154067, “Antiviral and cytotoxic activities of aminoarylazo compounds and aryltriazene derivatives” (Bioorg Med Chem, 2009).
